# Test results reported in ChEMBL document CHEMBL4610124, “Novel Thienopyrimidine Inhibitors of Leishmania N-Myristoyltransferase with On-Target Activity in Intracellular Amastigotes” (J Med Chem, 2020).
# Columns and labels:
# [1] = Inhibition of Leishmania donovani NMT using p60 SRC(2 to […]) as substrate by CPM dye based fluorescence assay
# [2] = target: T1, Glycylpeptide N-tetradecanoyltransferase 1 (Homo sapiens, UniProt P30419); format: ADME
# T1 sequence (P30419 whole entry): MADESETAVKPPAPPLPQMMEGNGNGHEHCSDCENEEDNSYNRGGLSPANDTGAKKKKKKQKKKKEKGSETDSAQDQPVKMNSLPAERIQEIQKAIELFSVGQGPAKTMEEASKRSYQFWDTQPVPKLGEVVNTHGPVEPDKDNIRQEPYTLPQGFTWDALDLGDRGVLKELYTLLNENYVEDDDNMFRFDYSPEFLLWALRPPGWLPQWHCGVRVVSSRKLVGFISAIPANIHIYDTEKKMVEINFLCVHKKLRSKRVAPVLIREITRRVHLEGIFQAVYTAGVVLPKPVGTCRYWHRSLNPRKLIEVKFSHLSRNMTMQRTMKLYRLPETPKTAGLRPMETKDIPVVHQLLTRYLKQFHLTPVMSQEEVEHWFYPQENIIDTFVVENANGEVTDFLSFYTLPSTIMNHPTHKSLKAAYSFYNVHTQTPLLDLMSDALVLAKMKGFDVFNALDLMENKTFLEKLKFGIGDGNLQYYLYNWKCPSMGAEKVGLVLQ
# [3] = system: human NMT1 versus Leishmania donovani NMT; test: Selectivity ratio of IC50 for human NMT1 to IC50 for Leishmania donovani NMT; format: toxicity; conditions: read-out: Ratio IC50
# Outline: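 Ratio of IC₅₀ for HsNMT1 to IC₅₀ for LdNMT. Both were measured in a fluorogenic CPM assay, in which coenzyme A released by acyl transfer is detected with the thiol-reactive dye CPM.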
# [4] = Inhibition of Leishmania major NMT using p60 SRC(2 to […]) as substrate by CPM dye based fluorescence assay
# Leishmania donovani [5] = test: Antileishmanial activity against Leishmania donovani MHOM/ET/67/HU3 intracellular amastigotes measured after 72 hrs by alamar blue dye based fluorescence assay; format: functional, organism-based; conditions: MHOM/ET/67/HU3, 72 h
# Outline: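 Ex vivo L. donovani LV9 amastigotes, kept by serial passage in Rag-2−/− mice, isolated from infected spleens by homogenization and saponin lysis. Plated at 4 × 10⁵ per well in RPMI with 20% heat-inactivated FCS, adenine, 20 mM MES (pH 5.5), hemin, biopterin and biotin.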
# Leishmania donovani [6] = test: Effect on total NMT expression in Leishmania donovani MHOM/ET/67/HU3 intracellular amastigotes after 12 hrs in presence of YnMyr by Western blot analysis; format: ADME, organism-based
# Outline: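 Amastigotes from spleens of Rag-2−/− mice, isolated by saponin lysis, seeded at 7.5 × 10⁷/mL in RPMI/10% FCS with inhibitor for 1 h at 37 °C. Then resuspended in fresh medium with inhibitor plus YnMyr (50 μM final) for 12 h. Lysates were click-labelled and run on SDS-PAGE, then immunoblotted with anti-LdNMT antibody.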
SMILES,IC50 [1],IC50 [2],selectivity ratio [3],IC50 [4],EC50 (Leishmania donovani [5]),Activity (Leishmania donovani [6])
COc1ccc2nc(N(C)CCCN(C)C)nc(N(C)CCC#N)c2c1,1.8 µM,> 100 µM,> 56,–,–,–
CN(CCC#N)c1nc(N(C)C2CCNCC2)nc2ccccc12,–,> 100 µM,–,1.1 µM,> 50 µM,–
CN(C)CCCN(C)c1nc(N(C)CCC#N)c2ccccc2n1,–,–,–,2.1 µM,> 50 µM,–
CN(CCC#N)c1nc(N(C)C2CCN(Cc3ccccc3)CC2)nc2ccsc12,27 µM,–,–,–,–,–
CCN(C)c1nc(N(C)CCCN(C)C)nc2ccsc12,–,> 100 µM,> 8,13 µM,–,–
CN1CCC(N(C)c2nc(N(C)CCC#N)c3sc(C(C)(C)C)cc3n2)CC1,0.046 µM,0.55 µM,–,0.042 µM,–,–
CN1CCC(N(C)c2nc(N3CCC[C@H]3CC#N)c3sccc3n2)CC1,0.15 µM,> 100 µM,> 660,–,19 µM,–
CN(CCC#N)c1nc(N(C)C2CCNC2)nc2ccccc12 (centres undefined),5.8 µM,–,–,4.9 µM,–,–
CN(C)CCCN(C)c1nc(N2CCC[C@H]2CO)c2sccc2n1,–,–,–,19 µM,> 50 µM,–
CC(=O)N(C)CCN(C)c1nc(N(C)CCCN(C)C)nc2ccsc12,> 100 µM,> 100 µM,–,–,–,–
CN(CCC#N)c1nc(N(C)C2CCN(Cc3ccccc3)C2)nc2cc(C(C)(C)C)sc12 (centres undefined),7.8 µM,–,–,–,–,–
CN(C)CCCN(C)c1nc(N(C)CCC(N)=O)c2sccc2n1,–,–,–,13 µM,> 50 µM,–
CN(CCC#N)c1nc(N(C)C2CCNC2)nc2cc(C(C)(C)C)sc12 (centres undefined),5.5 µM,> 100 µM,> 18,–,21 µM,–
CN(C)CCCN(C)c1nc(N(C)CCC#N)c2sccc2n1,0.15 to 0.59 µM,> 100 µM,> 170,2.7 µM,> 50 µM,–
CN(C)CCCN(C)c1nc(N(C)CCC#N)c2sc(C(C)(C)C)cc2n1,0.36 µM,–,–,0.16 µM,37 µM,–
CN(C)CCCN(C)c1nc(N(C)CCC#N)c2cc(-c3ccccc3)ccc2n1,0.39 µM,> 100 µM,> 260,–,–,–
CC(C)CN(C)CCCN(C)c1nc(N(C)CCC#N)c2sccc2n1,> 100 µM,–,–,–,–,–
CN1CCC(N(C)c2nc(N(C)CCC#N)c3sccc3n2)CC1,0.34 µM,5.7 µM,–,0.2 µM,–,Non-Toxic
CN(CCC#N)c1nc(N(C)[C@H]2C[C@H]3CC[C@@H](C2)N3C)nc2ccccc12,16 µM,> 100 µM,–,13 µM,> 50 µM,–

SMILES,IC50 [1],IC50 [2],selectivity ratio [3],IC50 [4],EC50 (Leishmania donovani [5]),Activity (Leishmania donovani [6])
CN(CCCN(C)c1nc(N(C)CCC#N)c2sccc2n1)Cc1ccccc1,> 100 µM,–,–,–,–,–
CCN(C)c1nc(N(C)C2CCN(C)CC2)nc2ccsc12,–,7.9 µM,–,0.73 µM,> 50 µM,–
COCCN(C)c1nc(N(C)CCCN(C)C)nc2ccsc12,44 µM,–,–,–,–,–
CN(C)CCCN(C)c1nc(N(C)CCC#N)c2c(ncn2C)n1,> 100 µM,> 100 µM,–,–,–,–
CN(C)CCCN(C)c1nc(N(C)CCC(=O)N(C)C)c2sccc2n1,54 µM,–,–,–,–,–
COc1ccc2nc(N(C)C3CCN(C)CC3)nc(N(C)CCC#N)c2c1,0.5 µM,> 100 µM,> 200,–,–,–
COC[C@@H]1CCCN1c1nc(N(C)C2CCN(C)CC2)nc2ccsc12,0.87 µM,> 100 µM,> 120,–,26 µM,–
CN1CCC(N(C)c2nc(N(C)CCC#N)c3ccccc3n2)C1 (centres undefined),9.5 µM,–,–,–,6.6 µM,Non-Toxic
CC(C)CN1CCC(N(C)c2nc(N(C)CCC#N)c3sccc3n2)CC1,4 µM,> 100 µM,> 25,–,–,–
CN(C)CCCN(C)c1nc(N(C)CCC#N)c2cc(Br)ccc2n1,0.35 µM,–,–,–,17 µM,–
CN(C)CCCN(C)c1nc(N(C)CCC#N)c2cccnc2n1,2.4 µM,> 100 µM,> 42,–,–,–
CN1CCN(c2nc(N(C)CCC#N)c3sccc3n2)CC1,30 µM,–,–,–,–,–
CN1CCC(N(C)c2nc(N(C)CCC#N)c3sc(C(C)(C)C)cc3n2)C1 (centres undefined),–,–,–,–,–,Non-Toxic
CCN1CCC(N(C)c2nc(N(C)CCC#N)c3ccccc3n2)CC1,0.97 µM,–,–,0.95 µM,> 50 µM,–
COc1ccc2c(N(C)CCC#N)nc(N(C)CCCN(C)C)nc2c1,9.5 µM,–,–,–,–,–
CN(c1nc(N2CCC[C@H]2CC#N)c2sccc2n1)C1CCNCC1,0.21 µM,1.6 µM,7.8,–,–,–
CCN(C)c1nc(N(C)CCCN(C)C)nc2ccc(S(=O)(=O)Nc3c(C)nn(C)c3C)cc12,0.23 µM,1.1 µM,4.6,–,–,–
CNCCCN(C)c1nc(N(C)CCC#N)c2sccc2n1,5.2 µM,–,–,–,–,–
CN(CCC#N)c1nc(N(C)C2CCNCC2)nc2ccsc12,0.5 µM,11 µM,22,–,> 50 µM,–

SMILES,IC50 [1],IC50 [2],selectivity ratio [3],IC50 [4],EC50 (Leishmania donovani [5]),Activity (Leishmania donovani [6])
CCN(C)c1nc(N(C)C2CCN(Cc3ccccc3)CC2)nc2ccsc12,> 100 µM,–,–,–,–,–
CN(CCC#N)c1nc(N(CCO)C2CCNCC2)nc2ccccc12,–,–,–,8.2 µM,–,–
CN(C)CCCN(C)c1nc(N(C)CCCO)c2sccc2n1,–,–,–,40 µM,> 50 µM,–
COC[C@@H]1CCCN1c1nc(N(C)C2CCNCC2)nc2ccsc12,4.3 µM,5 µM,1.2,–,–,–
CN1CCC(N(C)c2nc(N(C)CCC#N)c3cc(Br)ccc3n2)C1 (centres undefined),5.5 µM,> 100 µM,> 18,–,–,–
CN(C)CCCN(C)c1ncc2sccc2n1,> 100 µM,–,–,–,–,–
CCN(C)c1nc(N(C)C2CCN(C)CC2)nc2ccc(S(=O)(=O)Nc3c(C)nn(C)c3C)cc12,0.2 µM,2.3 µM,11,–,–,–
CN(CCCO)c1nc(N(C)CCC#N)c2sccc2n1,> 100 µM,–,–,–,–,–
CN(CCC#N)c1nc(N(C)C2CCN(Cc3ccccc3)C2)nc2ccsc12 (centres undefined),> 100 µM,–,–,–,–,–
CN(CCC#N)c1nc(N2CCNCC2)nc2ccsc12,28 µM,–,–,–,–,–
CCN(C)c1nc(N(C)C2CCNCC2)nc2ccc(S(=O)(=O)Nc3c(C)nn(C)c3C)cc12,–,1.7 µM,5.2,–,–,–
CN(CCC#N)c1nc(N(C)C2CCOCC2)nc2ccsc12,> 100 µM,–,–,–,–,–
COCCN(C)c1nc(N2CCN(C)CC2)nc2ccsc12,23 µM,–,–,–,–,–
CN1CCC(N(C)c2nc(N(C)CCC#N)c3cc(Br)ccc3n2)CC1,0.95 µM,> 100 µM,> 20,–,–,–
COc1ccc(-c2ccc3nc(N(C)CCCN(C)C)nc(N(C)CCC#N)c3c2)c(C)c1,6.6 µM,> 100 µM,> 15,–,–,–
Cc1ccccc1-c1ccc2nc(N(C)CCCN(C)C)nc(N(C)CCC#N)c2c1,0.67 µM,> 100 µM,> 150,–,–,–
CN(C)CCCN(C)c1nc(N(C)CCO)c2sccc2n1,22 µM,–,–,36 µM,–,–
CN(C)CCCN(C)c1nccc(N(C)CCC#N)n1,> 100 µM,> 100 µM,–,–,–,–
